From paper PMC3517043 (ChemMedChem, 2012)
Values after ≈ are worked out from the molar mass of the structure shown. Where two headings read alike, the source gives them in different places. Square brackets hold non-standard residues; d marks the D form. Ends that are not written are not given here. Peptide text beside a SMILES is read from it. NMeI = CC[C@H](C)[C@H](NC)C(=O)O; NMeV = CN[C@H](C(=O)O)C(C)C; NMeA = CN[C@@H](C)C(=O)O; Sar = CNCC(=O)O

What was measured:
[1] = Solubility by filtration assay; assay type: physicochemical; settings: pH 7.4
[2] = system: differentiated PC-12 cells; experiment: Toxicity of peptides alone, MTT cell viability assay; assay type: cell-based, rat; settings: peptide alone at 50 μM, 24 h
In short: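 PC-12 cells differentiated with nerve growth factor (50 ng/mL) for 48 h. Peptide dissolved in a small amount of 60 mM NaOH, diluted to 50 μM in culture medium, and incubated alone with cells for 24 h. Viability read by MTT kit. Controls were NaOH at matching concentration and medium alone. Percentage viability was scaled to 1 μM staurosporine, taken as 100% loss.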

[3] = system: Aβ42-induced toxicity in differentiated PC-12 cells; assay type: cell-based, rat; settings: for IC50: 24 h; for Decrease in activity relative to the corresponding N-Me-A analogue (MTT): original side-chain restored versus N-Me-A at the same position
[4] = system: Aβ42-induced toxicity in differentiated PC-12 cells; assay type: cell-based, rat; settings: for IC50: 48 h; for Decrease in activity relative to the corresponding N-Me-A analogue (LDH): original side-chain restored versus N-Me-A at the same position
Aβ42 = settings: read-out: IC50, inhibition of Aβ42 hexamer formation; photo-induced cross-linking of unmodified proteins; cited from earlier work
[5] = system: mouse primary hippocampal neurons; settings: cited from earlier work

## CC[C@H](C)[C@H](NC(=O)[C@H](C)NC)C(=O)NCC(=O)N[C@@H](CC(C)C)C(=O)N[C@@H](CCSC)C(=O)N[C@H](C(=O)NCC(=O)NCC(=O)N[C@H](C(=O)N[C@H](C(=O)N[C@H](C(=O)N[C@@H](C)C(=O)O)[C@@H](C)CC)C(C)C)C(C)C)C(C)C [[N-Me-A1]Aβ(31–42), (N-Me)A-IGLMVGGWIA] (H-[NMeA]IGLMVGGVVIA-OH; N-terminus assumed)
[1]; 10 mM sodium phosphate buffer
  solubility at 1 min: 8 ± 1 µM (≈ 8.91 µg/mL)
[2]
  Toxicity of the peptide itself (cell viability, MTT): toxic

## CC[C@H](C)[C@H](N)C(=O)N[C@H](C(=O)NCC(=O)N[C@@H](CC(C)C)C(=O)N[C@@H](CCSC)C(=O)N[C@H](C(=O)NCC(=O)N(C)[C@@H](C)C(=O)N[C@H](C(=O)N[C@H](C(=O)N[C@H](C(=O)N[C@@H](C)C(=O)O)[C@@H](C)CC)C(C)C)C(C)C)C(C)C)[C@@H](C)CC [[N-Me-A8]Aβ(31–42), IIGLMVG-(N-Me)A-WIA] (H-IIGLMVG[NMeA]VVIA-OH; N-terminus assumed)
[1]; 10 mM sodium phosphate buffer
  solubility at 1 min: 41 ± 12 µM (≈ 48 µg/mL)
[3]
  IC50: 12 ± 1 µM
[4]
  IC50: 14 ± 1 µM

## CC[C@H](C)[C@H](N)C(=O)N[C@H](C(=O)NCC(=O)N[C@@H](CC(C)C)C(=O)N[C@@H](CCSC)C(=O)N[C@H](C(=O)NCC(=O)NCC(=O)N[C@H](C(=O)N[C@H](C(=O)N(C)[C@H](C(=O)N[C@@H](C)C(=O)O)[C@@H](C)CC)C(C)C)C(C)C)C(C)C)[C@@H](C)CC [[N-Me-I11]Aβ3(31–42), IIGLMVGGW-(N-Me)I-A] (H-IIGLMVGGVV[NMeI]A-OH; N-terminus assumed)
[1]; 10 mM sodium phosphate buffer
  solubility at 1 min: 132 ± 34 µM (≈ 153 µg/mL)
[3]
  IC50: 13 ± 1 µM
[4]
  IC50: 49 ± 3 µM

## CC[C@H](C)[C@H](N)C(=O)N[C@H](C(=O)NCC(=O)N[C@@H](CC(C)C)C(=O)N[C@@H](CCSC)C(=O)N[C@H](C(=O)N(C)[C@@H](C)C(=O)NCC(=O)N[C@H](C(=O)N[C@H](C(=O)N[C@H](C(=O)N[C@@H](C)C(=O)O)[C@@H](C)CC)C(C)C)C(C)C)C(C)C)[C@@H](C)CC [[N-Me-A7]Aβ(31–42), IIGLMV-(N-Me)A-GWIA] (H-IIGLMV[NMeA]GVVIA-OH; N-terminus assumed)
[1]; 10 mM sodium phosphate buffer
  solubility at 1 min: 88 ± 14 µM (≈ 103 µg/mL)

## CC[C@H](C)[C@H](N)C(=O)N[C@H](C(=O)NCC(=O)N[C@@H](CC(C)C)C(=O)N[C@@H](CCSC)C(=O)N[C@H](C(=O)NCC(=O)NCC(=O)N[C@H](C(=O)N[C@H](C(=O)N[C@H](C(=O)N(C)[C@@H](C)C(=O)O)[C@@H](C)CC)C(C)C)C(C)C)C(C)C)[C@@H](C)CC [[N-Me-A12]Aβ(31–42)] (H-IIGLMVGGVVI[NMeA]-OH; N-terminus assumed)
[1]; 10 mM sodium phosphate buffer
  solubility at 1 min: 28 ± 13 µM (≈ 32.4 µg/mL)

## CC[C@H](C)[C@H](N)C(=O)N[C@H](C(=O)NCC(=O)N[C@@H](CC(C)C)C(=O)N[C@@H](CCSC)C(=O)N[C@H](C(=O)NCC(=O)NCC(=O)N[C@H](C(=O)N(C)[C@@H](C)C(=O)N[C@H](C(=O)N[C@@H](C)C(=O)O)[C@@H](C)CC)C(C)C)C(C)C)[C@@H](C)CC [[N-Me-A10]Aβ(31–42), IIGLMVGGV-(N-Me)A-IA]
[1]
  solubility at 1 min: 121 ± 28 µM (≈ 136 µg/mL)

## CC[C@H](C)[C@H](N)C(=O)N[C@H](C(=O)NCC(=O)N[C@@H](CC(C)C)C(=O)N[C@@H](CCSC)C(=O)N[C@H](C(=O)NCC(=O)NCC(=O)N(C)[C@@H](C)C(=O)N[C@H](C(=O)N[C@H](C(=O)N[C@@H](C)C(=O)O)[C@@H](C)CC)C(C)C)C(C)C)[C@@H](C)CC [[N-Me-A9]Aβ(31–42), IIGLMVGG-(N-Me)A-VIA] (H-IIGLMVGG[NMeA]VIA-OH; N-terminus assumed)
[1]; 10 mM sodium phosphate buffer
  solubility at 1 min: 115 ± 21 µM (≈ 130 µg/mL)
[3]
  IC50: 6 ± 1 µM
[3]; relative to Aβ(31–42)
  Improvement of IC50 relative to the parent peptide (MTT): 3 fold
[4]
  IC50: 7 ± 1 µM
[4]; relative to Aβ(31–42)
  Improvement of IC50 relative to the parent peptide (LDH): 6 fold

## CC[C@H](C)[C@H](NC)C(=O)N[C@H](C(=O)NCC(=O)N[C@@H](CC(C)C)C(=O)N[C@@H](CCSC)C(=O)N[C@H](C(=O)NCC(=O)NCC(=O)N[C@H](C(=O)N[C@H](C(=O)N[C@H](C(=O)N[C@@H](C)C(=O)O)[C@@H](C)CC)C(C)C)C(C)C)C(C)C)[C@@H](C)CC [[N-Me-I1]Aβ3(31–42), (N-Me)I-IGLMVGGWIA] (H-[NMeI]IGLMVGGVVIA-OH; N-terminus assumed)
[1]; 10 mM sodium phosphate buffer
  solubility at 1 min: 7 ± 1 µM (≈ 8.09 µg/mL)
[2]; listed as [N-Me-I1]Aβ(31–42)
  Toxicity of the peptide itself (cell viability, MTT): as toxic as [N-Me-A1]Aβ(31–42)

## IIGLMVGGVVIA-OH [Aβ(31–42), IIGLMVGGVVIA]
[1]
  solubility at 1 min: 25 ± 4 µM
[3]
  IC50: 18 ± 1 µM
[4]
  IC50: 43 ± 2 µM
Aβ42
  IC50: 23 ± 4 µM
[5]
  Rescue from Aβ42-induced inhibition of miniature excitatory postsynaptic current frequency: rescued

## CC[C@H](C)[C@H](N)C(=O)N[C@H](C(=O)NCC(=O)N[C@@H](CC(C)C)C(=O)N[C@@H](CCSC)C(=O)N[C@H](C(=O)NCC(=O)NCC(=O)N[C@H](C(=O)N[C@H](C(=O)N(C)[C@@H](C)C(=O)N[C@@H](C)C(=O)O)C(C)C)C(C)C)C(C)C)[C@@H](C)CC [[N-Me-A11]Aβ(31–42), IIGLMVGGW-(N-Me)A-A] (H-IIGLMVGGVV[NMeA]A-OH; N-terminus assumed)
[1]; 10 mM sodium phosphate buffer
  solubility at 1 min: 86 ± 22 µM (≈ 95.8 µg/mL)
[3]
  IC50: 10 ± 1 µM
[4]
  IC50: 37 ± 3 µM

## CC[C@H](C)[C@H](N)C(=O)N[C@H](C(=O)N(C)CC(=O)N[C@@H](CC(C)C)C(=O)N[C@@H](CCSC)C(=O)N[C@H](C(=O)NCC(=O)NCC(=O)N[C@H](C(=O)N[C@H](C(=O)N[C@H](C(=O)N[C@@H](C)C(=O)O)[C@@H](C)CC)C(C)C)C(C)C)C(C)C)[C@@H](C)CC [[N-Me-G3]Aβ(31–42), II-(N-Me)G-LMVGGWIA]
[1]; 10 mM sodium phosphate buffer
  solubility at 1 min: 118 ± 11 µM (≈ 136 µg/mL)
[3]
  IC50: 26 ± 1 µM
  Decrease in activity relative to the corresponding N-Me-A analogue (MTT): 1.4 fold

## CC[C@H](C)[C@H](N)C(=O)N[C@H](C(=O)NCC(=O)N[C@@H](CC(C)C)C(=O)N[C@@H](CCSC)C(=O)N[C@H](C(=O)NCC(=O)N(C)CC(=O)N[C@H](C(=O)N[C@H](C(=O)N[C@H](C(=O)N[C@@H](C)C(=O)O)[C@@H](C)CC)C(C)C)C(C)C)C(C)C)[C@@H](C)CC [[N-Me-G8]Aβ(31–42), IIGLMVG-(N-Me)G-WIA] (H-IIGLMVG[Sar]VVIA-OH; N-terminus assumed)
[1]; 10 mM sodium phosphate buffer
  solubility at 1 min: 18 ± 2 µM (≈ 20.8 µg/mL)
[3]
  IC50: 28 ± 1 µM
  Decrease in activity relative to the corresponding N-Me-A analogue (MTT): 2.3 fold
[4]
  IC50: 71 ± 20 µM
  Decrease in activity relative to the corresponding N-Me-A analogue (LDH): 5.0 fold

## CC[C@H](C)[C@H](N)C(=O)N[C@H](C(=O)NCC(=O)N(C)[C@@H](C)C(=O)N[C@@H](CCSC)C(=O)N[C@H](C(=O)NCC(=O)NCC(=O)N[C@H](C(=O)N[C@H](C(=O)N[C@H](C(=O)N[C@@H](C)C(=O)O)[C@@H](C)CC)C(C)C)C(C)C)C(C)C)[C@@H](C)CC [[N-Me-A4]Aβ(31–42), IIG-(N-Me)A-MVGGWIA] (H-IIG[NMeA]MVGGVVIA-OH; N-terminus assumed)
[1]; 10 mM sodium phosphate buffer
  solubility at 1 min: 127 ± 37 µM (≈ 141 µg/mL)

## CC[C@H](C)[C@H](N)C(=O)N[C@H](C(=O)NCC(=O)N[C@@H](CC(C)C)C(=O)N(C)[C@@H](C)C(=O)N[C@H](C(=O)NCC(=O)NCC(=O)N[C@H](C(=O)N[C@H](C(=O)N[C@H](C(=O)N[C@@H](C)C(=O)O)[C@@H](C)CC)C(C)C)C(C)C)C(C)C)[C@@H](C)CC [[N-Me-A5]Aβ(31–42), IIGL-(N-Me)A-VGGWIA] (H-IIGL[NMeA]VGGVVIA-OH; N-terminus assumed)
[1]; 10 mM sodium phosphate buffer
  solubility at 1 min: 105 ± 20 µM (≈ 115 µg/mL)

## CC[C@H](C)[C@H](N)C(=O)N[C@H](C(=O)NCC(=O)N[C@@H](CC(C)C)C(=O)N[C@@H](CCSC)C(=O)N[C@H](C(=O)NCC(=O)NCC(=O)N(C)[C@H](C(=O)N[C@H](C(=O)N[C@H](C(=O)N[C@@H](C)C(=O)O)[C@@H](C)CC)C(C)C)C(C)C)C(C)C)[C@@H](C)CC [[N-Me-V9]Aβ(31–42), IIGLMVGG-(N-Me)V-VIA] (H-IIGLMVGG[NMeV]VIA-OH; N-terminus assumed)
[1]; 10 mM sodium phosphate buffer
  solubility at 1 min: 136 ± 18 µM (≈ 157 µg/mL)
[3]
  IC50: 6 ± 1 µM
[4]
  IC50: 67 ± 8 µM
  Decrease in activity relative to the corresponding N-Me-A analogue (LDH): 9.6 fold

## CC[C@H](C)[C@H](N)C(=O)N[C@H](C(=O)N(C)[C@@H](C)C(=O)N[C@@H](CC(C)C)C(=O)N[C@@H](CCSC)C(=O)N[C@H](C(=O)NCC(=O)NCC(=O)N[C@H](C(=O)N[C@H](C(=O)N[C@H](C(=O)N[C@@H](C)C(=O)O)[C@@H](C)CC)C(C)C)C(C)C)C(C)C)[C@@H](C)CC [[N-Me-A3]Aβ(31–42), II-(N-Me)A-LMVGGWIA]
[1]; 10 mM sodium phosphate buffer
  solubility at 1 min: 102 ± 16 µM (≈ 119 µg/mL)
[3]
  IC50: 18 ± 1 µM
[4]
  IC50: 34 ± 3 µM

## CC[C@H](C)[C@H](N)C(=O)N(C)[C@@H](C)C(=O)NCC(=O)N[C@@H](CC(C)C)C(=O)N[C@@H](CCSC)C(=O)N[C@H](C(=O)NCC(=O)NCC(=O)N[C@H](C(=O)N[C@H](C(=O)N[C@H](C(=O)N[C@@H](C)C(=O)O)[C@@H](C)CC)C(C)C)C(C)C)C(C)C [[N-Me-A2]Aβ(31–42), I-(N-Me)A-GLMVGGWIA] (H-I[NMeA]GLMVGGVVIA-OH; N-terminus assumed)
[1]; 10 mM sodium phosphate buffer
  solubility at 1 min: 101 ± 18 µM (≈ 112 µg/mL)

## CC[C@H](C)[C@H](N)C(=O)N[C@H](C(=O)NCC(=O)N[C@@H](CC(C)C)C(=O)N[C@@H](CCSC)C(=O)N(C)[C@@H](C)C(=O)NCC(=O)NCC(=O)N[C@H](C(=O)N[C@H](C(=O)N[C@H](C(=O)N[C@@H](C)C(=O)O)[C@@H](C)CC)C(C)C)C(C)C)[C@@H](C)CC [[N-Me-A6]Aβ(31–42), IIGLM-(N-Me)A-GGWIA] (H-IIGLM[NMeA]GGVVIA-OH; N-terminus assumed)
[1]; 10 mM sodium phosphate buffer
  solubility at 1 min: 87 ± 18 µM (≈ 98.1 µg/mL)
